Results published in ChEMBL document CHEMBL4130442, “Design, synthesis and structure-activity relationship studies of a focused library of pyrimidine moiety with anti-proliferative and anti-metastasis activities in triple negative breast cancer” (Eur J Med Chem, 2017).

Columns and labels:
MDA-MB-231 [1] = test: Induction of autophagy in human MDA-MB-231 cells assessed as change in p62 protein level at 10 uM incubated for 24 hrs by Western blot method relative to untreated control; type: functional
Summary of the method: (§1)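 MDA-MB-231 cells were exposed for 24 h. Adherent and floating cells were pooled and lysed for 1 h at 4 °C in 50 mM Hepes pH 7.4 with 1% Triton X-100, orthovanadate, NaF, EDTA, PMSF, aprotinin and leupeptin. After 12,000 rpm clearing, equal protein was run on 10-15% SDS-PAGE and blotted to PVDF. Detection used HRP-ECL, with β-actin as loading control and densitometric quantification.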

[2] = target: T1, Platelet-derived growth factor receptor beta (Homo sapiens, UniProt P09619); test: Inhibition of PDGFRbeta in human MDA-MB-231 cells assessed as Akt Ser473 phosphorylation level at 5 uM incubated for 24 hrs by Western blot relative to untreated control; type: cell-based
T1 sequence (P09619 whole entry): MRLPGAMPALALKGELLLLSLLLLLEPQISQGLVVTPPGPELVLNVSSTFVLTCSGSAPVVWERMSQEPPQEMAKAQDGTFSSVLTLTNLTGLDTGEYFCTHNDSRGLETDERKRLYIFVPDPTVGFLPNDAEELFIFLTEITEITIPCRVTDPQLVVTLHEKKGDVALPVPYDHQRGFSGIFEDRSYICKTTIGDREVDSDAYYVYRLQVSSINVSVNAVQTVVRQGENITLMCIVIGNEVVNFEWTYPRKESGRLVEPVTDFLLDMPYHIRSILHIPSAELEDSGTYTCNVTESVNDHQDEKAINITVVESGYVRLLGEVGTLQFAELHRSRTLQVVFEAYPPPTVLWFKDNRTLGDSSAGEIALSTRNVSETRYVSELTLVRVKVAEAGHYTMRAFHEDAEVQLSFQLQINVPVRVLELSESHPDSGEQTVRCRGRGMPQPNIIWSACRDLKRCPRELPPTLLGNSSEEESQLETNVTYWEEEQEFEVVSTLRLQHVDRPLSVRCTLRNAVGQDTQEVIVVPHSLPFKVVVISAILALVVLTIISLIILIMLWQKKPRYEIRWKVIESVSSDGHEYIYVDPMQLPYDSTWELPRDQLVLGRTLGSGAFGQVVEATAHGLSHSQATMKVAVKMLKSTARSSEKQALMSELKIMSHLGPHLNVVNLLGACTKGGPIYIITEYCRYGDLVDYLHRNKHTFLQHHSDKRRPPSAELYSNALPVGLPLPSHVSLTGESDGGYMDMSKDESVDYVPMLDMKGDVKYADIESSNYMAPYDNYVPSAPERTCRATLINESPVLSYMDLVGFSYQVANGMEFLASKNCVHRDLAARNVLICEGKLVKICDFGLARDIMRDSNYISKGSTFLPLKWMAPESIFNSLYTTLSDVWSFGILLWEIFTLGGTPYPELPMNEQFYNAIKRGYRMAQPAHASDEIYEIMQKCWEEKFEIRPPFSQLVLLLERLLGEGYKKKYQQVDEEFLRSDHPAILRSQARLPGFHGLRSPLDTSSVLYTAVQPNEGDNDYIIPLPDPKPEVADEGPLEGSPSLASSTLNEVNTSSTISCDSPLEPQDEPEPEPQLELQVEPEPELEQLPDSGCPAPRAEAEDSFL
Summary of the method: (§2)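 Cells were treated 24 h at several concentrations. Pooled adherent and floating cells were lysed in Hepes 50 mM pH 7.4 / 1% Triton X-100 buffer with vanadate, NaF, EDTA, PMSF, aprotinin and leupeptin. Equal protein was run on 10-15% SDS-PAGE and blotted to PVDF. PDGFR-β-AKT-ULK1 pathway phospho-proteins were probed and detected by ECL, with β-actin as loading control.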

MCF7 = test: Antiproliferative activity against human MCF7 cells incubated for 24 hrs by MTT assay; type: functional, cell-based; conditions: MCF7, 24 h
MDA-MB-231 [3] = test: Induction of autophagy in human MDA-MB-231 cells assessed as change in Beclin-1 protein level at 2.5 uM incubated for 24 hrs by Western blot method relative to untreated control; type: functional; summary of the method: as §1
MDA-MB-231 [4] = test: Effect on total ERK1/2 protein level in human MDA-MB-231 cells at 2.5 uM incubated for 24 hrs in presence of PDGFRbeta siRNA by Western blot relative to untreated control; type: cell-based; conditions: mda-mb-231, 24 h
MDA-MB-231 [5] = test: Antiproliferative activity against human MDA-MB-231 cells incubated for 24 hrs by MTT assay; type: functional, cell-based; conditions: MDA-MB-231, 24 h
Summary of the method: (§3)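 MDA-MB-231 cells grown in DMEM with 10% FBS under 5% CO2 were seeded at 5×10^4 cells/ml. After 24 h, a concentration series was added for 24, 48 or 72 h and viability was read by MTT. IC50 is mean ± SD of triplicates.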

[6] = target: T1, Platelet-derived growth factor receptor beta; test: Inhibition of PDGFRbeta in human MDA-MB-231 cells assessed as ULK Ser317 phosphorylation level at 2.5 uM incubated for 24 hrs by Western blot relative to untreated control; type: cell-based; summary of the method: as §2
[7] = target: T1, Platelet-derived growth factor receptor beta; test: Inhibition of PDGFRbeta in human MDA-MB-231 cells assessed as Akt Thr305 phosphorylation level at 5 uM incubated for 24 hrs by Western blot relative to untreated control; type: cell-based; summary of the method: as §2
[8] = target: T1, Platelet-derived growth factor receptor beta; test: Inhibition of PDGFRbeta in human MDA-MB-231 cells assessed as ULK Ser555 phosphorylation level at 2.5 uM incubated for 24 hrs in presence of control siRNA by Western blot relative to untreated control; type: cell-based
Summary of the method: (§4)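 Cells were transfected with control or PDGFR-β siRNA, then treated with 2.5 μM compound for 24 h. PDGFR-β-AKT-ULK1 pathway phospho-proteins were assessed by western blot: lysis in Hepes pH 7.4 / Triton buffer, 10-15% SDS-PAGE, PVDF, ECL detection, β-actin as loading control.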

[9] = target: T1, Platelet-derived growth factor receptor beta; test: Inhibition of PDGFRbeta in human MDA-MB-231 cells assessed as mTOR Ser2448 phosphorylation level at 2.5 uM incubated for 24 hrs in presence of PDGFRbeta siRNA by Western blot relative to untreated control; type: cell-based; summary of the method: as §4
[10] = target: T1, Platelet-derived growth factor receptor beta; test: Inhibition of PDGFRbeta in human MDA-MB-231 cells assessed as mTOR Ser2448 phosphorylation level at 10 uM incubated for 24 hrs by Western blot relative to untreated control; type: cell-based; summary of the method: as §2
[11] = target: T1, Platelet-derived growth factor receptor beta; test: Inhibition of PDGFRbeta in human MDA-MB-231 cells assessed as mTOR Ser2448 phosphorylation level at 5 uM incubated for 24 hrs by Western blot relative to untreated control; type: cell-based; summary of the method: as §2
[12] = target: T1, Platelet-derived growth factor receptor beta; test: Inhibition of PDGFRbeta in human MDA-MB-231 cells assessed as C-Raf Ser338 phosphorylation level at 10 uM incubated for 24 hrs in presence of PDGFRbeta siRNA by Western blot relative to untreated control; type: cell-based
MDA-MB-231 [13] = test: Induction of autophagy in human MDA-MB-231 cells assessed as change in p62 protein level at 2.5 uM incubated for 24 hrs by Western blot method relative to untreated control; type: functional; summary of the method: as §1
MDA-MB-231 [14] = test: Induction of autophagy in human MDA-MB-231 cells assessed as change in LC3-2 protein level at 2.5 uM incubated for 24 hrs in absence of PDGFRbeta siRNA by Western blot method relative to untreated control; type: functional
Summary of the method: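 Before treatment, MDA-MB-231 cells were transfected with control or PDGFR-β siRNA, then exposed to 2.5 μM compound for 24 h. Lysates of pooled adherent and floating cells were immunoblotted (10-15% SDS-PAGE, PVDF, ECL) for PDGFR-β-AKT-ULK1 autophagy signalling markers, with β-actin as loading control.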

MDA-MB-231 [15] = test: Effect on total c-Raf protein level in human MDA-MB-231 cells at 2.5 uM incubated for 24 hrs in presence of PDGFRbeta siRNA by Western blot relative to untreated control; type: cell-based; conditions: mda-mb-231, 24 h
MDA-MB-231 [16] = test: Induction of autophagy in human MDA-MB-231 cells assessed as change in Beclin-1 protein level at 5 uM incubated for 24 hrs by Western blot method relative to untreated control; type: functional
Summary of the method: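 MDA-MB-231 cells (ATCC; DMEM, 10% FBS, 5% CO2) were treated 24 h over a concentration series. Adherent and floating cells were pooled and lysed 1 h at 4 °C (50 mM Hepes pH 7.4, 1% Triton X-100, phosphatase/protease inhibitors). Equal protein was run on 10-15% SDS-PAGE, transferred to PVDF, probed for Beclin-1, p62 and LC3 with HRP/ECL detection, and normalised to β-actin.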

[17] = target: T1, Platelet-derived growth factor receptor beta; test: Inhibition of PDGFRbeta in human MDA-MB-231 cells assessed as ULK Ser555 phosphorylation level at 2.5 uM incubated for 24 hrs in presence of PDGFRbeta siRNA by Western blot relative to untreated control; type: cell-based; summary of the method: as §4
MDA-MB-231 [18] = test: Effect on total ERK1/2 protein level in human MDA-MB-231 cells at 5 uM incubated for 24 hrs in presence of PDGFRbeta siRNA by Western blot relative to untreated control; type: cell-based; conditions: mda-mb-231, 24 h
MDA-MB-231 [19] = test: Antiproliferative activity against human MDA-MB-231 cells incubated for 48 hrs by MTT assay; type: functional, cell-based; conditions: MDA-MB-231, 48 h; summary of the method: as §3
[20] = target: T1, Platelet-derived growth factor receptor beta; test: Inhibition of PDGFRbeta in human MDA-MB-231 cells assessed as ULK Ser317 phosphorylation level at 2.5 uM incubated for 24 hrs in absence of PDGFRbeta siRNA by Western blot relative to untreated control; type: cell-based; summary of the method: as §4
[21] = target: T1, Platelet-derived growth factor receptor beta; test: Inhibition of PDGFRbeta in human MDA-MB-231 cells assessed as C-Raf Ser259 phosphorylation level at 5 uM incubated for 24 hrs in presence of PDGFRbeta siRNA by Western blot relative to untreated control; type: cell-based

COc1cccc(Nc2cc(N3CCN(C(=O)Nc4ccc(C(F)(F)F)cc4)CC3)ncn2)c1
fold change (FC) (MDA-MB-231 [1]): 0.55 | fold change (FC) [2]: 0.23 | IC50 (MCF7): 2.16 µM | fold change (FC) (MDA-MB-231 [3]): 2.3 | fold change (FC) (MDA-MB-231 [4]): 1.08 | IC50 (MDA-MB-231 [5]): 0.73 to 0.75 µM | fold change (FC) [6]: 1.5 | fold change (FC) [7]: 0.75 | fold change (FC) [8]: 3.21 | fold change (FC) [9]: 0.16 | fold change (FC) [10]: 0.16 | fold change (FC) [11]: 0.23 | fold change (FC) [12]: 0.66 | fold change (FC) (MDA-MB-231 [13]): 0.78 | fold change (FC) (MDA-MB-231 [14]): 2.87 | fold change (FC) (MDA-MB-231 [15]): 0.8 | fold change (FC) (MDA-MB-231 [16]): 2.8 | fold change (FC) [17]: 3.69 | fold change (FC) (MDA-MB-231 [18]): 2 | IC50 (MDA-MB-231 [19]): 0.68 µM | fold change (FC) [20]: 3.67 | fold change (FC) [21]: 1.06
